Results as given in ChEMBL document CHEMBL3862041, “Discovery of Novel Bruton's Tyrosine Kinase (BTK) Inhibitors Bearing a N,9-Diphenyl-9H-purin-2-amine Scaffold” (ACS Med Chem Lett, 2016).

Assays:
[1] = Antiproliferative activity against human Ramos cells after 48 hrs by CCK-8 assay; format: functional, cell-based
Outline: (§1)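 Dose-response curves run at five concentrations in Ramos and Raji B-cell leukemia lines, with viability read by the CCK-8 method. IC50 is the concentration in micromolar that inhibits cell growth by 50%, taken from these curves.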

[2] = target: T1, Tyrosine-protein kinase JAK3 (Homo sapiens, UniProt P52333); test: Inhibition of JAK3 (unknown origin)
T1 sequence (P52333 whole entry): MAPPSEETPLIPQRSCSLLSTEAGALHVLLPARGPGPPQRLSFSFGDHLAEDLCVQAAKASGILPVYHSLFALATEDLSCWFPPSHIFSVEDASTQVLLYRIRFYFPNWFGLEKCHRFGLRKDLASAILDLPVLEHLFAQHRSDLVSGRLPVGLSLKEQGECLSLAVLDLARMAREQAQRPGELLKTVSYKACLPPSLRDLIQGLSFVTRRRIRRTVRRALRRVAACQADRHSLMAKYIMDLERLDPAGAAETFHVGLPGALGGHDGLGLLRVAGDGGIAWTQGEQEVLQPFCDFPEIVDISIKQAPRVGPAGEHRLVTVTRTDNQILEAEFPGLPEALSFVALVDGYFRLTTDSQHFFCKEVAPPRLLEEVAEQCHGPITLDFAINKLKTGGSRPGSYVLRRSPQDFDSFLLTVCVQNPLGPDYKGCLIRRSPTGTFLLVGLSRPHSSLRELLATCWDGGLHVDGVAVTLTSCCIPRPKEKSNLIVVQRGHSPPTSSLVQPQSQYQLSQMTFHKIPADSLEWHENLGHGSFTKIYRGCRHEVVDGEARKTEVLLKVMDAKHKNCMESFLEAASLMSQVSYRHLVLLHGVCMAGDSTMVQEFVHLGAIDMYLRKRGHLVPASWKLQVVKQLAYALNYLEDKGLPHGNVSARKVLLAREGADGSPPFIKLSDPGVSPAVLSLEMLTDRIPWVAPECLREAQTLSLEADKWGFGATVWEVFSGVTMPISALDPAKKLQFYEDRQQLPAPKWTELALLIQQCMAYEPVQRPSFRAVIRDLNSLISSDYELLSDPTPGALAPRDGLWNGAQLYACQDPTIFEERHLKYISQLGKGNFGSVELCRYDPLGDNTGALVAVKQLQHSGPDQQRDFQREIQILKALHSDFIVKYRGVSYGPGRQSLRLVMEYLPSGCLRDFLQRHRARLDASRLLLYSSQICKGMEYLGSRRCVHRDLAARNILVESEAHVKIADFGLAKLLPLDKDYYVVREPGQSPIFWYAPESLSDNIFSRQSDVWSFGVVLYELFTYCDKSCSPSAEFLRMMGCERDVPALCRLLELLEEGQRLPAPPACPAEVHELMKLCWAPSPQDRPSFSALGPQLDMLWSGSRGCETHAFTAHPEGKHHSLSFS

[3] = Antiproliferative activity against human Raji cells after 48 hrs by CCK-8 assay; format: functional, cell-based; outline: as §1
[4] = target: Tyrosine-protein kinase BTK (Homo sapiens, UniProt Q06187); test: Inhibition of recombinant human N-terminal His-tagged BTK expressed in baculovirus infected sf9 cells using poly(4:1 Glu,Tyr) as substrate by ADP-Glo kinase assay
Chain of Tyrosine-protein kinase BTK (Q06187 whole entry): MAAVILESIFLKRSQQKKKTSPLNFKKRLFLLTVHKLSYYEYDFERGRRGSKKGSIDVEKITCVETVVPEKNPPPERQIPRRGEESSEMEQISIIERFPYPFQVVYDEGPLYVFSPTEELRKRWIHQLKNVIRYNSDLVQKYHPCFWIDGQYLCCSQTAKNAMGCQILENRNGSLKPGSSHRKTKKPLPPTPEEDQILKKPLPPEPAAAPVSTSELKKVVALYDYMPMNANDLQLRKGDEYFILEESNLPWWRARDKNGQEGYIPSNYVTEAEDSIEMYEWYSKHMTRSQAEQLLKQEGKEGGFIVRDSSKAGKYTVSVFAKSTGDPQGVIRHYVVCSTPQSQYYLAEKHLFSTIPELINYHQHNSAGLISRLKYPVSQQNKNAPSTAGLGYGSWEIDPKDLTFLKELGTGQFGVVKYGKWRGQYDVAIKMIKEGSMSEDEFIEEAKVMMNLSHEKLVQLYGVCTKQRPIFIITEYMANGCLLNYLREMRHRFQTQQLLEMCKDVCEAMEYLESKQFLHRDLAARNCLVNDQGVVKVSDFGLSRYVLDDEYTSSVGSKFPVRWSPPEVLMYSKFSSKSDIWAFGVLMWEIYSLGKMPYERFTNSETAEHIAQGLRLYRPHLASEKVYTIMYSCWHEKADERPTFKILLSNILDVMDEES

Ramos [5] = test: Induction of apoptosis in human Ramos cells assessed as early apoptotic cells at 10 uM after 48 hrs by annexin V/FITC propidium iodide staining based flow cytometry relative to control; format: functional
Outline: (§2)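 Ramos cells exposed for 48 h to the indicated compound concentrations. Cells then stained with annexin V/FITC and analysed by flow cytometry for apoptosis.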

Ramos [6] = test: Induction of apoptosis in human Ramos cells assessed as viable cells at 10 uM after 48 hrs by annexin V-FITC/propidium iodide staining based flow cytometry relative to control; format: functional; conditions: for viability at 10 µM: Homo sapiens, Ramos, 48 h, read-out: Activity; outline: as §2
[7] = Cell cycle arrest in human Ramos cells assessed as accumulation at G0/G1 phase at 10 uM by propidium iodide staining based flow cytometry (reference value: 56.19%); format: functional
Outline: (§3)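 Ramos cells treated, then cell-cycle phase distribution (G0/G1, S, G2/M) measured by flow cytometry. Three separate experiments, expressed as mean±standard deviation.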

Ramos [8] = test: Induction of apoptosis in human Ramos cells assessed as necrotic cells at 10 uM after 48 hrs by annexin V/FITC propidium iodide staining based flow cytometry relative to control; format: functional; outline: as §2
[9] = Cell cycle arrest in human Ramos cells assessed as accumulation at G2/M phase at 10 uM by propidium iodide staining based flow cytometry (reference value: 1.58%); format: functional; outline: as §3
[10] = Cell cycle arrest in human Ramos cells assessed as accumulation at S phase at 10 uM by propidium iodide staining based flow cytometry (reference value: 42.23%); format: functional; outline: as §3
Ramos [11] = test: Induction of apoptosis in human Ramos cells assessed as late apoptotic cells at 10 uM after 48 hrs by annexin V/FITC propidium iodide staining based flow cytometry relative to control; format: functional; outline: as §2

Structure (SMILES): C=CC(=O)Nc1cccc(-n2c(=O)[nH]c3cnc(Nc4ccc(N5CCN(CC)CC5)cc4)nc32)c1
- IC50 [1]: 35.2 µM
- IC50 [2]: > 100 nM
- IC50 [3]: 11.9 µM
- IC50 [4]: > 100 nM

Structure (SMILES): C=CC(=O)N1CCC[C@@H](n2nc(-c3ccc(Oc4ccccc4)cc3)c3c(N)ncnc32)C1 [IBRUTINIB]
- IC50 [1]: 8.11 µM
- Activity (Ramos [5]): 37%
- Activity (Ramos [6]): 62%
- Activity [7]: 46.4%
- IC50 [3]: 15.2 µM
- Activity (Ramos [8]): 0.1%
- Activity [9]: 0.15%
- Activity [10]: 53.5%

Structure (SMILES): C=CC(=O)Nc1cccc(-n2cnc3cnc(Nc4ccc(OCCCN5CCOCC5)cc4)nc32)c1
- IC50 [1]: 7.75 µM
- Activity (Ramos [5]): 41.9%
- IC50 [2]: 72.6 nM
- viability at 10 µM (Ramos [6]): 44.9%
- Activity [7]: 41%
- IC50 [3]: 12.6 µM
- IC50 [4]: 0.4 nM
- Activity (Ramos [8]): 2.2%
- Activity (Ramos [11]): 10.9%
- Activity [9]: 6.61%
- Activity [10]: 52.4%

Structure (SMILES): C=CC(=O)Nc1cccc(-n2cnc3cnc(Nc4ccc(N5CCN(CC)CC5)cc4OC)nc32)c1
- IC50 [1]: > 40 µM
- IC50 [2]: > 100 nM
- IC50 [3]: > 40 µM
- IC50 [4]: > 100 nM

Structure (SMILES): C=CC(=O)Nc1cccc(-n2cnc3cnc(Nc4ccc(N5CCN(CC)CC5)cc4)nc32)c1
- IC50 [1]: 12.1 µM
- IC50 [2]: 67.5 nM
- IC50 [3]: 19.5 µM
- IC50 [4]: 0.5 nM

Structure (SMILES): C=CC(=O)Nc1cccc(-n2c(=O)[nH]c3cnc(Nc4ccc(N5CCOCC5)cc4OC)nc32)c1
- IC50 [1]: 39.1 µM
- IC50 [2]: > 100 nM
- IC50 [3]: > 40 µM
- IC50 [4]: > 100 nM

Structure (SMILES): C=CC(=O)Nc1cccc(-n2cnc3cnc(Nc4ccc(N5CCN(S(C)(=O)=O)C(C)C5)cc4)nc32)c1 (stereo unspecified)
- IC50 [1]: > 40 µM
- IC50 [2]: 83.1 nM
- IC50 [3]: 31.7 µM
- IC50 [4]: 13.2 nM

Structure (SMILES): C=CC(=O)Nc1cccc(-n2cnc3cnc(Nc4ccc(N5CCN(C)CC5)cc4OC)nc32)c1
- IC50 [1]: 13.2 µM
- IC50 [2]: > 100 nM
- IC50 [3]: 13.7 µM
- IC50 [4]: > 100 nM

Structure (SMILES): C=CC(=O)Nc1cccc(-n2cnc3cnc(Nc4ccc(OC)cc4)nc32)c1
- IC50 [1]: > 40 µM
- IC50 [2]: 67.2 nM
- IC50 [3]: 31.2 µM
- IC50 [4]: 97.1 nM

Structure (SMILES): C=CC(=O)Nc1cccc(-n2cnc3cnc(Nc4ccc(N5CCN(S(C)(=O)=O)CC5)cc4OC)nc32)c1
- IC50 [1]: 38.6 µM
- IC50 [2]: > 100 nM
- IC50 [3]: 21.9 µM
- IC50 [4]: > 100 nM

Structure (SMILES): C=CC(=O)Nc1cccc(-n2cnc3cnc(Nc4ccc(N5CCN(S(C)(=O)=O)CC5)cc4)nc32)c1
- IC50 [1]: > 40 µM
- IC50 [2]: 70.1 nM
- IC50 [3]: > 40 µM
- IC50 [4]: 17.1 nM

Structure (SMILES): C=CC(=O)Nc1cccc(Nc2nc(Nc3ccc(OCCOC)cc3)ncc2F)c1 [SPEBRUTINIB]
- IC50 [1]: 15.1 µM
- Activity (Ramos [5]): 21.1%
- viability at 10 µM (Ramos [6]): 54.2%
- Activity [7]: 31%
- IC50 [3]: 25.3 µM
- Activity (Ramos [8]): 4.3%
- Activity (Ramos [11]): 20.4%
- Activity [9]: 20.9%
- Activity [10]: 47.9%

Structure (SMILES): C=CC(=O)Nc1cccc(-n2cnc3cnc(Nc4ccc(N5CCN(C(C)=O)C(C)C5)cc4)nc32)c1 (stereo unspecified)
- IC50 [1]: > 40 µM
- IC50 [2]: 61.2 nM
- IC50 [3]: 24.2 µM
- IC50 [4]: 0.5 nM

Structure (SMILES): C=CC(=O)Nc1cccc(-n2cnc3cnc(Nc4ccc(N5CCN(C)CC5)cc4)nc32)c1
- IC50 [1]: 8.22 µM
- IC50 [2]: 67.1 nM
- IC50 [3]: 7.55 µM
- IC50 [4]: 10.2 nM

Structure (SMILES): C=CC(=O)Nc1cccc(-n2cnc3cnc(Nc4ccc(N5CCOCC5)cc4)nc32)c1
- IC50 [1]: 11.3 µM
- IC50 [2]: > 100 nM
- IC50 [3]: 11.8 µM
- IC50 [4]: 15.1 nM
